Results of several laboratories.
Each line is one published result; the experiments were not run side by side.
Read-out: microbial growth

CC1=NN(CNc2ccc(O)cc2)C(=O)C1=NNn1c(-c2ccccc2)nc2ccccc2c1=O — MIC (Micrococcus luteus; broth dilution; 24 h): 53.5 µM
O=C(Nc1ccc(N2CCOCC2)cc1)Nc1ccc(Cl)c(C(F)(F)F)c1 — MIC (Staphylococcus aureus; NCTC8325; 24 h): > 100 µM
CC1(C)S[C@@H]2[C@H](NC(=O)[C@H](N)c3ccccc3)C(=O)N2[C@H]1C(=O)O — MIC (Bifidobacterium longum; broth dilution; ATCCBAA999): 0.25 µg/mL
Cc1cccc(C)c1NC(=O)Nc1ccc(Cl)c(C(F)(F)F)c1 — MIC (Staphylococcus aureus; NCTC8325; 24 h): > 100 µM
O=C(O)c1cn(C2CC2)c2cc(N3CCNCC3)c(F)cc2c1=O — MIC (Micrococcus luteus; broth dilution; 24 h): 0.57 µM
CCc1cc(Nc2cc(=O)n(CCCCO)c(=O)[nH]2)ccc1C — MIC (Lactobacillus acidophilus; agar dilution; 48 h): 32 µg/mL
O=C(NOCC(O)CO)c1cc(Br)c(F)c(F)c1Nc1ccc(I)cc1F (centres unmarked) — MIC (Staphylococcus aureus; NCTC8325): > 30 µM
O=C(O)CN1C(=O)/C(=C/c2c3ccccc3c(-c3ccc(N(c4ccccc4)c4ccccc4)cc3)c3ccccc23)NC1=S — MIC (Micrococcus luteus; broth dilution; ATCC10240): > 1000 µg/mL
CC1=NN(CNc2ccc(Cl)cc2)C(=O)C1=NNn1c(-c2ccccc2)nc2ccccc2c1=O — MIC (Micrococcus luteus; broth dilution; 24 h): 103 µM
O=C1NC(=S)S/C1=C\c1ccc(-c2ccc(N(c3ccccc3)c3ccccc3)cc2)c2ccccc12 — MIC (Micrococcus luteus; broth dilution; ATCC10240): 250 µg/mL
O=C1c2ccccc2-c2n[nH]c3cccc1c23 — MIC (Staphylococcus aureus; NCTC8325): > 30 µM
O=C1NC(=S)N/C1=C\c1c2ccccc2c(-c2ccc(N(c3ccccc3)c3ccccc3)cc2)c2ccccc12 — MIC (Micrococcus luteus; broth dilution; ATCC10240): > 1000 µg/mL
CC1=NN(CNc2ccc(C(=O)O)cc2)C(=O)C1=NNn1c(-c2ccccc2)nc2ccccc2c1=O — MIC (Micrococcus luteus; broth dilution; 24 h): 50.5 µM
O=C1NC(=S)S/C1=C\c1c2ccccc2c(-c2ccc(N(c3ccccc3)c3ccccc3)cc2)c2ccccc12 — MIC (Micrococcus luteus; broth dilution; ATCC10240): > 1000 µg/mL
O=c1[nH]c(NCc2ccc(Cl)c(Cl)c2)nc2ncn(CCN3CCOCC3)c12 — MIC (Lactobacillus acidophilus; agar dilution; 48 h): 4 µg/mL
O=C(O)c1cn(C2CC2)c2cc(N3CCNCC3)c(F)cc2c1=O — MIC (Micrococcus luteus; broth dilution; ATCC10240): 0.98 µg/mL
CCn1cc(-c2ccnc3[nH]c(-c4cccc(CN(C)C)c4)cc23)c(-c2ccc(NC(=O)N(C)C)cc2)n1 — MIC (Staphylococcus aureus; NCTC8325): > 30 µM
